# Assay results: ChEMBL document CHEMBL1833876 (J Med Chem, 2011)
# The source made the active and inactive calls. The rule behind the calls is not given here.
# Columns and labels:
# Mus musculus [1] = experiment: Toxicity in human IGROV1 cells expressing human RFC, FRalpha and PCFT xenografted SCID mouse assessed as weight loss at 25 mg/kg, iv administered on days 3, 7, 11, 15, and 19 postimplantation measured on day 27 post last treatment; assay type: organism-based, IGROV-1; parameters: dose 25 mg/kg, route intravenous; settings: in vivo
# In short: (§1)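 Female ICR SCID mice (10 weeks old) were fed a folate-deficient or folate-replete diet from 24 days before implant. IGROV1 tumor fragments (30–60 mg) were implanted bilaterally s.c. by trocar, and mice were randomized. Dosing was i.v. on a Q4dx5 schedule (days 3, 7, 11, 15, 19). Mice were weighed daily to track weight-loss nadir and recovery.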
# [2] = Antiproliferative activity against chinese hamster RT16 cells expressing human FRalpha assessed as reduction of viable cells after 96 hrs in the presence of 200 nM folic acid; assay type: functional, cell-based; settings: Cricetulus griseus, RT16, 96 h
# In short: (§2)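 Same 96 h CellTiter-blue proliferation set-up in folate-free RPMI/10% dFBS with 2 nM leucovorin. Run in parallel incubations that included 200 nM folic acid alongside the antifolate, to establish FR-dependent uptake.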
# KB [3] = experiment: Antiproliferative activity against human KB cells expressing human RFC, FRalpha and PCFT assessed as reduction of viable cells after 96 hrs in the presence of 200 nM folic acid; assay type: functional, cell-based; in short: as §2
# Mus musculus [4] = experiment: Toxicity in human IGROV1 cells expressing human RFC, FRalpha and PCFT xenografted SCID mouse assessed as weight loss at 40 mg/kg, iv administered on days 3, 7, 11, 15, and 19 postimplantation measured on day 21; assay type: organism-based, IGROV-1; parameters: dose 40 mg/kg, route intravenous; settings: in vivo
# In short: (§3)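 Female ICR SCID mice, 10 weeks old, on a folate-deficient diet from 24 days before implant. Bilateral subcutaneous IGROV1 tumour fragments (30–60 mg, by trocar); mice pooled, then randomised. IV dosing on days 3, 7, 11, 15 and 19. Mice weighed daily; tumours measured by caliper 2–3 times weekly; mice sacrificed at 1500 mg tumour burden. Weight-loss nadir and recovery recorded.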
# Mus musculus [5] = experiment: Toxicity in human IGROV1 cells expressing human RFC, FRalpha and PCFT xenografted SCID mouse assessed as weight loss at 40 mg/kg, iv administered on days 3, 7, 11, 15, and 19 postimplantation measured on day 10 post last treatment; settings: in vivo
# IGROV-1 [6] = experiment: Antitumor activity against human IGROV1 cells expressing human RFC, FRalpha and PCFT xenografted in SCID mouse assessed as tumor growth inhibition at 40 mg/kg, iv administered on days 3, 7, […], […], and […] postimplantation; assay type: functional
# [7] = Antiproliferative activity against chinese hamster R2(VC) cells assessed as reduction of viable cells after 96 hrs; settings: Cricetulus griseus
# R2 [8] = experiment: Antiproliferative activity against chinese hamster R2 cells expressing human PCFT assessed as inhibition of colony formation after 10 to 14 days; assay type: functional, cell-based, Cricetulus griseus
# Mus musculus [9] = experiment: Toxicity in human IGROV1 cells expressing human RFC, FRalpha and PCFT xenografted SCID mouse assessed as weight loss at 25 mg/kg, iv administered on days 3, 7, 11, 15, and 19 postimplantation measured on day 8 post last treatment; assay type: organism-based, IGROV-1; parameters: dose 25 mg/kg, route intravenous; settings: in vivo; in short: as §1
# R2 [10] = experiment: Antiproliferative activity against chinese hamster R2 cells expressing human PCFT assessed as growth inhibition in the presence of 320 uM AICA; assay type: functional, cell-based; settings: Cricetulus griseus
# In short: (§4)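 R2/hPCFT4 cells were grown in folate-free RPMI with 25 nM leucovorin and 10% dFBS and exposed to antifolate for up to 96 h. Rescue co-incubations used thymidine (10 µM), adenosine (60 µM) and AICA (320 µM), alone or combined. Viability was read by CellTiter-blue.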
# [11] = Antiproliferative activity against chinese hamster PC43-10 expressing human RFC assessed as reduction of viable cells after 96 hrs; assay type: functional; settings: Cricetulus griseus, PC43-10, 96 h
# IGROV-1 [12] = experiment: Antitumor activity against human IGROV1 cells expressing human RFC, FRalpha and PCFT xenografted in SCID mouse assessed as tumor growth inhibition at 25 mg/kg, iv administered on days 3, 7, […], […], and […] postimplantation; assay type: functional
# R2 [13] = experiment: Antiproliferative activity against chinese hamster R2 cells expressing human PCFT assessed as growth inhibition in the presence of 60 uM adenosine; assay type: functional, cell-based; settings: Cricetulus griseus; in short: as §4
# Mus musculus [14] = experiment: Toxicity in human IGROV1 cells expressing human RFC, FRalpha and PCFT xenografted SCID mouse assessed as weight loss at 25 mg/kg, iv administered on days 3, 7, 11, 15, and 19 postimplantation measured on day 13; assay type: organism-based, IGROV-1; parameters: dose 25 mg/kg, route intravenous; settings: in vivo; in short: as §3
# [15] = target: T1, Proton-coupled folate transporter (Homo sapiens) (UniProt Q96NT5); experiment: Inhibition of human PCFT-mediated [3H]MTX uptake expressed in chinese hamster R2 cells at pH 5.5 by dixon plot analysis relative to PMX; assay type: cell-based; settings: concentration not given here
# T1 sequence (whole entry): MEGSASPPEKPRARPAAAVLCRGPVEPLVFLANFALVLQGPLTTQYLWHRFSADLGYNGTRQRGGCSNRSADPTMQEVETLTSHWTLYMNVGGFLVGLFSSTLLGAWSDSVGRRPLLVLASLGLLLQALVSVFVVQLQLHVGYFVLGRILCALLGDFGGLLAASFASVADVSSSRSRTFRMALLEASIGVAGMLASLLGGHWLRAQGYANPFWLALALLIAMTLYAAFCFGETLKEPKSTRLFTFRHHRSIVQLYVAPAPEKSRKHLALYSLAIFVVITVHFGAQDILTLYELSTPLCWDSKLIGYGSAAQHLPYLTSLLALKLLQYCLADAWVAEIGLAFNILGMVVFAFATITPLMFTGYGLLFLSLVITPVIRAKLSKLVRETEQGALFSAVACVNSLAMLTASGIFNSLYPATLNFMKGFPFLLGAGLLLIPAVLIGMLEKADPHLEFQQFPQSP
# KB [16] = experiment: Antiproliferative activity against human KB cells expressing human RFC, FRalpha and PCFT assessed as reduction of viable cells after 96 hrs; assay type: functional, cell-based
# IGROV-1 [17] = experiment: Antiproliferative activity against human IGROV1 cells expressing human RFC, FRalpha and PCFT assessed as reduction of viable cells after 96 hrs in the presence of 200 nM folic acid; assay type: functional, cell-based; settings: IGROV-1, 96 h; in short: as §2
# Mus musculus [18] = experiment: Toxicity in human IGROV1 cells expressing human RFC, FRalpha and PCFT xenografted SCID mouse assessed as reversible weight loss at 25 to 40 mg/kg, iv administered on days 3, 7, 11, 15, and 19 postimplantation; assay type: organism-based, IGROV-1; parameters: dose 25-40 mg/kg, route intravenous; settings: in vivo; in short: as §3
# IGROV-1 [19] = experiment: Antitumor activity against human IGROV1 cells expressing human RFC, FRalpha and PCFT xenografted in standard folate diet fed SCID mouse assessed as tumor growth inhibition at 25 to 40 mg/kg, iv administered on days 3, 7, […], […], and […] postimplantation; assay type: functional; settings: dose mg/kg 25-40
# R2 [20] = experiment: Antiproliferative activity against chinese hamster R2 cells assessed as reduction of viable cells after 96 hrs; settings: Cricetulus griseus, R2, 96 h
# R2 [21] = experiment: Decrease in intracellular ATP concentration in chinese hamster R2 cells expressing human PCFT at 1 uM after 24 hrs by HPLC relative to control at pH 6.8; assay type: functional, Cricetulus griseus; parameters: scale not given: the % may be the effect or the level left
# In short: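 R2/hPCFT4 CHO cells seeded in folate-free RPMI 1640 with 10% dialysed FBS and 25 nM leucovorin (pH 7.2). After 24 h, switched to the same medium buffered to pH 6.8 with 25 mM PIPES/25 mM HEPES. Drug at 1 µM, or vehicle (0.5% DMSO or H2O), for 24 h. Nucleotides extracted; ATP quantified by HPLC against vehicle control.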
# IGROV-1 [22] = experiment: Antiproliferative activity against human IGROV1 cells expressing human RFC, FRalpha and PCFT assessed as reduction of viable cells after 96 hrs; assay type: functional, cell-based; settings: IGROV-1, 96 h
# [23] = Inhibition of GARFTase in chinese hamster R2 cells expressing human PCFT assessed as incorporation of [14C]glycine into [14C]formyl GAR in the presence of 4 uM azaserine; assay type: cell-based, Cricetulus griseus
# Mus musculus [24] = experiment: Toxicity in human IGROV1 cells expressing human RFC, FRalpha and PCFT xenografted SCID mouse assessed as mortality at 25 to 40 mg/kg, iv administered on days 3, 7, […], […], and […] postimplantation; assay type: organism-based, IGROV-1; settings: in vivo
# [25] = target: T1, Proton-coupled folate transporter (Homo sapiens); experiment: Inhibition of human PCFT-mediated [3H]MTX uptake expressed in chinese hamster R2 cells at pH 6.8 […] relative to PMX; assay type: cell-based; settings: concentration not given here
smiles,measurement,setting,value
Nc1nc2[nH]c(CCCc3ccc(C(=O)N[C@@H](CCC(=O)O)C(=O)O)s3)cc2c(=O)[nH]1,Activity,Mus musculus [1],Non-toxic
same,IC50,[2],> 1000 nM
same,IC50,KB [3],> 1000 nM
same,Activity,Mus musculus [4],9.4%
same,Activity,Mus musculus [5],Non-toxic
same,T/C,IGROV-1 [6],14%
same,IC50,[7],288 nM
same,IC50,R2 [8],1.4 nM
same,Activity,Mus musculus [9],Non-toxic
same,Activity,R2 [10],inactive
same,IC50,[11],101 nM
same,T/C,IGROV-1 [12],16%
same,Activity,R2 [13],inactive
same,Activity,Mus musculus [14],6.3%
same,inhibition,[15],35%
same,IC50,KB [16],0.26 nM
same,IC50,IGROV-1 [17],> 1000 nM
same,Activity,Mus musculus [18],2.7%
same,T/C,IGROV-1 [19],67%
same,IC50,R2 [20],274 nM
same,Activity,R2 [21],90%
same,IC50,IGROV-1 [22],0.55 nM
same,IC50,[23],0.69 nM
same,Activity,Mus musculus [24],Non-toxic
same,inhibition,[25],18%
